Results reported in ChEMBL document CHEMBL1149424, “Synthesis of functionalized 1,8-naphthyridinones and their evaluation as novel, orally active CB1 receptor inverse agonists” (Bioorg Med Chem Lett, 2006).

What was measured:
Cannabinoid receptor 1 = Cannabinoid receptor 1 (Homo sapiens, UniProt P21554); test: Binding affinity at the CB1 receptor
Cannabinoid receptor 2 = Cannabinoid receptor 2 (Homo sapiens, UniProt P34972); test: Binding affinity at the CB2 receptor
[1] = Half life in rhesus macaque; type: ADME, organism-based, Macaca mulatta; conditions: rhesus monkey, in vivo
Rattus norvegicus [2] = test: Reduction in food intake in SD rat at 18 hrs after administration of 3.0 mg/kg, po; type: functional, Sprague-Dawley; set-up: scale not given: the % may be the effect or the level left
Summary of the method: (§1)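 Diet-induced obese Sprague–Dawley rats, six per treatment group, dosed orally with the compound in 10% Tween 80 in water 30–60 min before dark onset. Food cups weighed every 5 min in an automated system over the 18 h after dosing. Overnight body weight change also recorded. Suppression is expressed relative to vehicle-treated controls.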

[3] = Oral bioavailability in rhesus macaque; type: ADME, organism-based, Macaca mulatta; conditions: rhesus monkey, in vivo
Mus musculus [4] = test: Reduction in food intake in wild type C57BL/6 mice at 2 hrs after administration of 10 mg/kg, po; type: functional; set-up: scale not given: the % may be the effect or the level left
Summary of the method: (§2)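 Ad libitum fed 12-week-old male C57BL/6 mice, n = 12 per group, given the compound orally at 1, 3 or 10 mpk in 0.225% methylcellulose/10% Tween 80 about 30 min before the dark phase. Food intake measured at 2 h and overnight. Overnight (18 h) body weight gain recorded and compared with vehicle.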

[5] = Plasma clearance in Sprague-Dawley rat; type: ADME, organism-based
[6] = Rat brain to plasma ratio at 0.25 hrs post iv dosing; type: ADME, organism-based; conditions: Sprague-Dawley
Summary of the method: (§3)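 Sprague–Dawley rats were dosed intravenously as part of a pharmacokinetic profile. Brain and plasma concentrations were sampled at 0.25 h and at 4 h post-dose and expressed as a brain-to-plasma ratio.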

[7] = Rat brain to plasma ratio at 4 hrs post iv dosing; type: ADME, organism-based; conditions: Sprague-Dawley; summary of the method: as §3
[8] = Oral bioavailability in Beagle dog; type: ADME, organism-based, Canis lupus familiaris; conditions: in vivo
Rattus norvegicus [9] = test: Reduction in food intake in SD rat at 18 hrs after administration of 0.3 mg/kg, po; type: functional, Sprague-Dawley; set-up: scale not given: the % may be the effect or the level left; summary of the method: as §1
[10] = Plasma clearance in rhesus macaque; type: ADME, organism-based, Macaca mulatta; conditions: rhesus monkey
[11] = Plasma clearance in C57BL/6 mouse; type: ADME, organism-based
Rattus norvegicus [12] = test: Reduction in food intake in SD rat at 18 hrs after administration of 1.0 mg/kg, po; type: functional, Sprague-Dawley; set-up: scale not given: the % may be the effect or the level left; summary of the method: as §1
[13] = Half life in C57BL/6 mouse; type: ADME, organism-based; conditions: in vivo
[14] = Oral bioavailability in Sprague-Dawley rat; type: ADME, organism-based; conditions: in vivo
[15] = Half life in Beagle dog; type: ADME, organism-based, Canis lupus familiaris; conditions: in vivo
[16] = Plasma clearance in Beagle dog; type: ADME, organism-based, Canis lupus familiaris
[17] = Oral bioavailability in C57BL/6 mouse; type: ADME, organism-based; conditions: in vivo
Mus musculus [18] = test: Reduction in body weight overnight (18 hrs) in wild type C57BL/6 mice at 10 mg/kg; type: functional; set-up: scale not given: the % may be the effect or the level left; summary of the method: as §2
[19] = Half life in Sprague-Dawley rat; type: ADME, organism-based; conditions: in vivo

Cannabinoid receptor 1, sequence (P21554 whole entry): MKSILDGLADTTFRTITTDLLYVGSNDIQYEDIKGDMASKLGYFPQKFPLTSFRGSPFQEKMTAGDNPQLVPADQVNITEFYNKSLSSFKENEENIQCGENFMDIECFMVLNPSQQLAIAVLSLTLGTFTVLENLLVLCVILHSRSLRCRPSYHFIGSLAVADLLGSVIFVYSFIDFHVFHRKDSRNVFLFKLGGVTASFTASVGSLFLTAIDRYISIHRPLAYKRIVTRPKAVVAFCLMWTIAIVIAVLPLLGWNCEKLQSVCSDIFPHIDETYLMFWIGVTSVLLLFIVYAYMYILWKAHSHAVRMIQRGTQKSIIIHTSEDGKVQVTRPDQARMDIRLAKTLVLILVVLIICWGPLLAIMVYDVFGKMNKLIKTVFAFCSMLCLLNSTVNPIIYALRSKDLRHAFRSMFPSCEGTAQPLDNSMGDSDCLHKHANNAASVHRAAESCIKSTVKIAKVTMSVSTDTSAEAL
Cannabinoid receptor 2, sequence (P34972 whole entry): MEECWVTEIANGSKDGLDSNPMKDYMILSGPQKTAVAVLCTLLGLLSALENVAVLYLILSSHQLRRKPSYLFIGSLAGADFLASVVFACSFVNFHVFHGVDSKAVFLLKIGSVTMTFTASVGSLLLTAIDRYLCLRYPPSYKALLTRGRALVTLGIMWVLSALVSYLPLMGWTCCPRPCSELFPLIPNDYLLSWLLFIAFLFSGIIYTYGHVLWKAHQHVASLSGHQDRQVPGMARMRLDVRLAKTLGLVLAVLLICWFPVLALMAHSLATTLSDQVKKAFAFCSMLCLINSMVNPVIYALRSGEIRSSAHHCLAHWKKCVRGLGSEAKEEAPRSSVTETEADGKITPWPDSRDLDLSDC

Compound | IC50 (Cannabinoid receptor 1) [nM] | IC50 (Cannabinoid receptor 2) [nM] | also measured
COCC(=O)Nc1c(C(C)=O)c(=O)n(C)c2nc(-c3ccc(Cl)cc3Cl)c(-c3ccc(Cl)cc3)cc12 | 24 | 3200 | 
CC(=O)Nc1c(N(C)C)c(=O)n(C)c2nc(-c3ccc(Cl)cc3Cl)c(-c3ccc(Cl)cc3)cc12 | 20 | 2500 | 
CC(=O)c1c(NC(=O)CO)c2cc(-c3ccc(Cl)cc3)c(-c3ccc(Cl)cc3Cl)nc2n(C)c1=O | 46 | 3600 | 
CC(=O)Nc1c(C)c(=O)n(C)c2nc(-c3ccc(Cl)cc3Cl)c(-c3ccc(Cl)cc3)cc12 | 26 | 1500 | 
CC(=O)Nc1c(C(C)=O)c(=O)n(C)c2nc(-c3ccc(Cl)cc3Cl)c(-c3ccc(Cl)cc3)cc12 [NAPHTHYRIDINONE] |  | 4100 | half-life [1]: 22 h; Activity (Rattus norvegicus [2]): 68%; bioavailability [3]: 96%; Activity (Mus musculus [4]): 49%; clearance [5]: 12 mL/min/kg; Kp at 0.25 h [6]: 0.9; Kp at 4 h [7]: 2.7; bioavailability [8]: 100%; Activity (Rattus norvegicus [9]): 22%; clearance [10]: 1.4 mL/min/kg; clearance [11]: 13.9 mL/min/kg; Activity (Rattus norvegicus [12]): 39%; half-life [13]: > 8 h; bioavailability [14]: 93%; half-life [15]: > 24 h; clearance [16]: 4.4 mL/min/kg; bioavailability [17]: 70%; Activity (Mus musculus [18]): 88%; half-life [19]: > 8 h
CC(=O)Nc1c(C(C)C)c(=O)n(C)c2nc(-c3ccc(Cl)cc3Cl)c(-c3ccc(Cl)cc3)cc12 | 15 | 5400 | 
CC(=O)Nc1c(C(C)=O)c(=O)n(CCO)c2nc(-c3ccc(Cl)cc3Cl)c(-c3ccc(Cl)cc3)cc12 | 32 | 1500 | 
CC(=O)Nc1c(C(C)=O)c(=O)n(CC(C)C)c2nc(-c3ccc(Cl)cc3Cl)c(-c3ccc(Cl)cc3)cc12 | 2.3 | 6200 | 
COCCn1c(=O)c(C(C)=O)c(NC(C)=O)c2cc(-c3ccc(Cl)cc3)c(-c3ccc(Cl)cc3Cl)nc21 | 3.7 | 1800 | 
CC(=O)Nc1c(C(C)=O)c(=O)n(CC2CCCO2)c2nc(-c3ccc(Cl)cc3Cl)c(-c3ccc(Cl)cc3)cc12 (centres undefined) | 5.2 | 1400 | 
CC(=O)Nc1c(C(C)=O)c(=O)n(Cc2ccccc2)c2nc(-c3ccc(Cl)cc3Cl)c(-c3ccc(Cl)cc3)cc12 | 2.3 | 5100 | 

Continued, in another order:

IC50 (Cannabinoid receptor 1) [nM] | IC50 (Cannabinoid receptor 2) [nM] | Compound | also measured
77 | 1400 | CC(=O)Nc1c(C(C)=O)c(=O)[nH]c2nc(-c3ccc(Cl)cc3Cl)c(-c3ccc(Cl)cc3)cc12 | 
96 | 1400 | CC(=O)c1c(N(C)C)c2cc(-c3ccc(Cl)cc3)c(-c3ccc(Cl)cc3Cl)nc2n(C)c1=O | 
110 | 380 | CC(=O)Nc1cc(=O)n(C)c2nc(-c3ccc(Cl)cc3Cl)c(-c3ccc(Cl)cc3)cc12 | 
55 | 1400 | CC(=O)c1c(C)c2cc(-c3ccc(Cl)cc3)c(-c3ccc(Cl)cc3Cl)nc2n(C)c1=O | 
35 | 720 | CC(=O)Nc1c(C#N)c(=O)n(C)c2nc(-c3ccc(Cl)cc3Cl)c(-c3ccc(Cl)cc3)cc12 | 
120 | 1100 | CC(=O)c1c(N)c2cc(-c3ccc(Cl)cc3)c(-c3ccc(Cl)cc3Cl)nc2n(C)c1=O | 
24 | 1100 | COc1c(NC(C)=O)c2cc(-c3ccc(Cl)cc3)c(-c3ccc(Cl)cc3Cl)nc2n(C)c1=O | 
